# Data taken from ChEMBL document CHEMBL1147266, “New dammarane triterpenes from the aerial parts of Ibicella lutea grown in Argentina” (J Nat Prod, 2003).
# Key:
# Type in all cases: functional, cell-based
# [1] = Cytotoxicity against human H116 cells after 3 days by crystal violet staining; details: H116, 72 h
# Summary of the method: (§1)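 Cells kept in log-phase growth in EMEM with nonessential amino acids, 2.0 mM L-glutamine, 5% FCS, 10^-2 M NaHCO3 and penicillin/streptomycin. Trypsin-harvested cells seeded at 1×10^4/well in 24-well dishes with graded sample concentrations, drug-free growth controls included, in duplicate. Incubated 3 days at 37 °C, 5% CO2, then crystal violet stained for approximate IC50. Coulter counts of trypsinized cells gave %G dose-response curves for IC50.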
# A549 = assay: Cytotoxicity against human A549 cells after 3 days by crystal violet staining; details: A549, 72 h; summary of the method: as §1
# HT-29 = assay: Cytotoxicity against human HT-29 cells after 3 days by crystal violet staining; details: HT-29, 72 h; summary of the method: as §1
# PSN1 = assay: Cytotoxicity against human PSN1 cells after 3 days by crystal violet staining; details: PSN1, 72 h; summary of the method: as §1
# T98G = assay: Cytotoxicity against human T98G cells after 3 days by crystal violet staining; details: 72 h; summary of the method: as §1
structure (smiles),measurement,setting,value
CC(=O)O[C@@H]1C[C@@H]2[C@@]3(C)[C@H](OC(C)=O)C[C@@H](OC(C)=O)C(C)(C)[C@@H]3CC[C@@]2(C)[C@]2(C)CC[C@H]([C@]3(C)CC[C@H](C(C)(C)OC(C)=O)O3)[C@@H]12,IC50,[1],5 µg/mL
CC(C)(O)[C@@H]1CC[C@@](C)([C@H]2CC[C@]3(C)[C@@H]2[C@H](O)C[C@@H]2[C@@]4(C)CC[C@H](O)C(C)(C)[C@@H]4CC[C@]23C)O1 (relative stereo),IC50,A549,5 µg/mL
same,IC50,[1],5 µg/mL
CC(=O)O[C@@H]1C[C@@H](OC(C)=O)[C@]2(C)[C@H]3C[C@@H](O)[C@@H]4[C@@H]([C@]5(C)CC[C@H](C(C)(C)O)O5)CC[C@@]4(C)[C@]3(C)CC[C@H]2C1(C)C (relative stereo),IC50,A549,> 10 µg/mL
same,IC50,HT-29,> 10 µg/mL
same,IC50,[1],> 10 µg/mL
CC(=O)O[C@H]1CC[C@]2(C)[C@H]3C[C@@H](OC(C)=O)[C@@H]4[C@@H]([C@]5(C)CC[C@@H](C(C)(C)O)O5)CC[C@@]4(C)[C@]3(C)CC[C@H]2C1(C)C,IC50,A549,5 µg/mL
same,IC50,[1],5 µg/mL
CC(=O)O[C@H]1CC[C@]2(C)[C@H]3C[C@@H](OC(C)=O)[C@@H]4[C@@H]([C@]5(C)CC[C@@H](C(C)(C)OC(C)=O)O5)CC[C@@]4(C)[C@]3(C)CC[C@H]2C1(C)C,IC50,A549,> 5 µg/mL
same,IC50,[1],> 5 µg/mL
same,IC50,PSN1,> 5 µg/mL
same,IC50,T98G,> 5 µg/mL
CC(=O)O[C@H]1CC[C@]2(C)[C@H]3C[C@@H](O)[C@@H]4[C@@H]([C@]5(C)CC[C@@H](C(C)(C)O)O5)CC[C@@]4(C)[C@]3(C)CC[C@H]2C1(C)C,IC50,A549,> 5 µg/mL
same,IC50,[1],> 5 µg/mL
same,IC50,PSN1,> 5 µg/mL
same,IC50,T98G,> 5 µg/mL
CC(C)(O)[C@H]1CC[C@@](C)([C@H]2CC[C@]3(C)[C@@H]2[C@H](O)C[C@@H]2[C@@]4(C)[C@H](O)C[C@@H](O)C(C)(C)[C@@H]4CC[C@]23C)O1,IC50,A549,> 10 µg/mL
same,IC50,HT-29,> 10 µg/mL
same,IC50,[1],> 10 µg/mL
CC(=O)O[C@@H]1C[C@@H]2[C@@]3(C)[C@H](OC(C)=O)C[C@@H](OC(C)=O)C(C)(C)[C@@H]3CC[C@@]2(C)[C@]2(C)CC[C@H]([C@]3(C)CC[C@H](C(C)(C)O)O3)[C@@H]12 (relative stereo),IC50,A549,> 5 µg/mL
same,IC50,[1],> 5 µg/mL
same,IC50,PSN1,> 5 µg/mL
same,IC50,T98G,> 5 µg/mL
CC(=O)O[C@@H]1C[C@@H](O)[C@]2(C)[C@H]3C[C@@H](O)[C@@H]4[C@@H]([C@]5(C)CC[C@H](C(C)(C)O)O5)CC[C@@]4(C)[C@]3(C)CC[C@H]2C1(C)C (relative stereo),IC50,A549,> 10 µg/mL
same,IC50,HT-29,> 10 µg/mL
same,IC50,[1],> 10 µg/mL
